Test results from ChEMBL document CHEMBL1126550, “Nanomolar-affinity, non-peptide oxytocin receptor antagonists” (J Med Chem, 1993).

Key:
Oxytocin receptor = molecular target: T1, Oxytocin receptor (Rattus norvegicus, UniProt P70536); experiment: Inhibition of radioligand [3H]oxytocin binding at the oxytocin (OT) receptor in rat uterine tissue
T1 sequence (P70536 whole entry): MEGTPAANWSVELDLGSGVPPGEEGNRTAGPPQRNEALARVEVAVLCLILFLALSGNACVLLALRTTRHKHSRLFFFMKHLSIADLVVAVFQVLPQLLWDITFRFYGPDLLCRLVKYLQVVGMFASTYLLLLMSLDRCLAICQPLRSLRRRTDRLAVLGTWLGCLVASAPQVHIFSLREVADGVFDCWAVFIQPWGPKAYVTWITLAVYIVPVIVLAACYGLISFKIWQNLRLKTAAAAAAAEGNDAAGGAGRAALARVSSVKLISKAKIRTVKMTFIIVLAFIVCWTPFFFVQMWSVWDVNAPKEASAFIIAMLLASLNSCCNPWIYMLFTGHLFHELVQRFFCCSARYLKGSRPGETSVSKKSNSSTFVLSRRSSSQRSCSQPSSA
Method in brief: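 Uteri taken from rats given diethylstilbestrol dipropionate (0.3 mg/kg ip, 18–24 h before), crude membranes. 1 nM [3H]OT (30–60 Ci/mmol), equilibrium 60 min at 22 °C in 50 mM Tris-HCl, 5 mM MgCl2, 0.1% BSA, pH 7.4. Nonspecific binding with 1 mM unlabeled OT. Filtered on glass fiber. Initial single-concentration screen, then IC50 from seven concentrations by linear regression.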

Vasopressin V2 receptor = Vasopressin V2 receptor (Rattus norvegicus, UniProt Q00788); experiment: Inhibition of radioligand [3H]-AVP binding to the vasopressin V2 receptor in rat kidney tissue
Chain of Vasopressin V2 receptor (Q00788 whole entry): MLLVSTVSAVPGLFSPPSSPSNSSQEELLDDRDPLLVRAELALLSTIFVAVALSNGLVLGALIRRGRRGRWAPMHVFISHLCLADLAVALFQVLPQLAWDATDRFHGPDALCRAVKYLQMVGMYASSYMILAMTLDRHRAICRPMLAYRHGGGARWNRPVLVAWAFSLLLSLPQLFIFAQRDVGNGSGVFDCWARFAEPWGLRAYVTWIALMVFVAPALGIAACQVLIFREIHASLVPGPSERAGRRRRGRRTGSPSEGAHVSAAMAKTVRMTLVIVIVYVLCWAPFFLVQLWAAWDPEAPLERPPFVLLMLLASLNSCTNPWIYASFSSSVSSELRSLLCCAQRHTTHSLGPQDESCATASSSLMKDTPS
Method in brief: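 [3H]AVP (80–90 Ci/mmol) at 2 nM competed on crude membranes from male rat kidney medulla (V2 sites). Equilibrium 30 min at 30 °C in 100 mM Tris-HCl, 5 mM MgCl2, 0.1% BSA, 50 μM PMSF, 50 μg/mL bacitracin, pH 8.0. Nonspecific binding with 10 μM unlabeled AVP. Glass-fiber filtration. IC50 by linear regression of % inhibition vs log concentration, seven concentrations.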

Vasopressin V1 receptor = Vasopressin V1 receptor (Rattus norvegicus, UniProt P48974+P30560); experiment: Inhibition of radioligand [3H]AVP binding to the vasopressin V1 receptor in rat liver tissue
Method in brief: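 Crude membranes from male rat liver (V1 sites) competed with 1 nM [3H]AVP (80–90 Ci/mmol). Equilibrium 30 min, 30 °C, buffer 100 mM Tris-HCl, 5 mM MgCl2, 0.1% BSA, 50 μM PMSF, 50 μg/mL bacitracin, pH 8.0. 10 μM unlabeled AVP for nonspecific binding. Filtration through glass-fiber filters. IC50 from linear regression over seven concentrations.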

| Compound | IC50 (Oxytocin receptor) [µM] | IC50 (Vasopressin V2 receptor) [µM] | IC50 (Vasopressin V1 receptor) [µM] |
| --- | --- | --- | --- |
| CC1(C)[C@@H]2CC[C@@]1(CS(=O)(=O)N1CCC3(CCc4ccccc43)CC1)[C@@H](NC(=O)[C@H](CCC(N)=O)NC(=O)CCN)C2 | 0.0063 | 1.8 | 0.49 |
| Cc1[nH]cnc1C(=O)N[C@H]1C[C@H]2CC[C@]1(CS(=O)(=O)N1CCC3(CCc4ccccc43)CC1)C2(C)C | 0.15 | > 3 | > 3 |
| CC1(C)[C@@H]2CC[C@@]1(CS(=O)(=O)N1CCC3(CCc4ccccc43)CC1)[C@@H](N1C(=O)C3CC(O)CN3C1=O)C2 (some centres undefined) | 0.02 | 3.2 | 0.5 |
| CC1(C)[C@@H]2CC[C@@]1(CS(=O)(=O)N1CCC3(C=Cc4ccccc43)CC1)[C@@](O)(CNC(=O)Cc1ccccn1)C2 | 0.081 | 4.7 | 0.83 |
| CC1(C)[C@@H]2CC[C@@]1(CS(=O)(=O)N1CCC3(CCc4ccccc43)CC1)[C@H](N)C2 | 6.5 | > 10 | > 10 |
| CC1(C)[C@@H]2CC[C@@]1(CS(=O)(=O)N1CCC3(C=Cc4ccccc43)CC1)[C@@](O)(CNC(=O)c1ccccn1)C2 | 0.18 | 3.6 | 1.1 |
| CC1(C)[C@@H]2CC[C@@]1(CS(=O)(=O)N1CCC3(CCc4ccccc43)CC1)[C@@H](NC(=O)C(CCS(C)(=O)=O)NC(=O)Cc1c[nH]cn1)C2 (some centres undefined) | 0.0012 | 0.28 | 0.44 |
| CC1(C)[C@@H]2CC[C@@]1(CS(=O)(=O)N1CCC3(CCc4ccccc43)CC1)[C@@H](NC(=O)c1ccncc1)C2 | 0.19 | > 10 | > 1 |
| CC1(C)[C@@H]2CC[C@@]1(CS(=O)(=O)N1CCC3(C=Cc4ccccc43)CC1)[C@@](O)(CNC(=O)C1CCCNC1)C2 (some centres undefined) | 0.11 | 5.1 | > 0.3 |
| CC1(C)[C@@H]2CC[C@@]1(CS(=O)(=O)N1CCC3(CCc4ccccc43)CC1)[C@@H](N)C2 | 30 | > 10 | > 10 |
| CCC(C)(C)C(=O)NCC[C@@]1(O)C[C@H]2CC[C@]1(CS(=O)(=O)N1CCC3(C=Cc4ccccc43)CC1)C2(C)C | 0.045 | 13 | 2.3 |
| Cn1cnc(CC(=O)NC(CCS(C)(=O)=O)C(=O)N[C@H]2C[C@H]3CC[C@]2(CS(=O)(=O)N2CCC4(CCc5ccccc54)CC2)C3(C)C)c1 (some centres undefined) | 0.0007 | 0.49 | 1.2 |
| CCOC(=O)CCC(=O)N[C@H]1C[C@H]2CC[C@]1(CS(=O)(=O)N1CCC3(CCc4ccccc43)CC1)C2(C)C | 0.24 | 13 | 16 |
| CC1(C)[C@@H]2CC[C@@]1(CS(=O)(=O)N1CCC3(CCc4ccccc43)CC1)[C@@H](NC(=O)NCCc1c[nH]cn1)C2 | 0.068 | 14 | 4.7 |
| CC1(C)[C@@H]2CC[C@@]1(CS(=O)(=O)N1CCC3(CCc4ccccc43)CC1)[C@@H](N1C(=O)NC(Cc3c[nH]cn3)C1=O)C2 (mixture of isomers) | 0.015 | 1.5 | 0.58 |
| CC1(C)[C@@H]2CC[C@@]1(CS(=O)(=O)N1CCC3(CCc4ccccc43)CC1)[C@@H](NC(=O)NC1CN3CCC1CC3)C2 (single isomer, unassigned; isomer A) | 0.047 | 8.7 | 1.7 |
| CC1(C)[C@@H]2CC[C@@]1(CS(=O)(=O)N1CCC3(CCc4ccccc43)CC1)[C@@H](N1C(=O)NC(Cc3c[nH]cn3)C1=O)C2 (single isomer, unassigned; isomer A) | 0.016 | 2 | 0.6 |
| CC1(C)[C@@H]2CC[C@@]1(CS(=O)(=O)N1CCC3(CCc4ccccc43)CC1)[C@@H](NC(=O)C(CCS(C)(=O)=O)c1c[nH]cn1)C2 (single isomer, unassigned; isomer B) | 0.011 | 3.3 | 2.2 |
